Reference: ChEMBL document CHEMBL1128459, “Characterization of potent and selective antagonists at postsynaptic 5-HT1A receptors in a series of N4-substituted arylpiperazines” (J Med Chem, 1995)

Assays:
[1] = target: 5-hydroxytryptamine receptor 1B (Rattus norvegicus, UniProt P28564); assay: Binding affinity at 5-hydroxytryptamine 1B receptor
How it was run: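 Rat frontal cortex membranes (1/40 wt/vol) were homogenized in 50 mM Tris pH 7.7 with pargyline, 4 mM CaCl2 and 0.1% ascorbic acid, then preincubated for 30 min at 37 °C. Labelled with 2.0 nM [3H]-5-HT, with 100 nM 8-OH-DPAT and 100 nM mesulergine masking 5-HT1A/5-HT2A sites; 5-CT defined nonspecific binding.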

[2] = Ratio of MED (agonist) to that of MED (antagonist) values.; format: functional
How it was run: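 The MED for inducing hypothermia alone was divided by the MED for blocking 8-OH-DPAT (0.16 mg/kg sc) hypothermia. Both MEDs came from sc dosing in male Wistar rats and were tested against vehicle by ANOVA with Dunnett's test, P < 0.05.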

Rattus norvegicus [3] = species on record: Rattus norvegicus; assay: Maximum agonist effect (% effect) expressed relative to 8-hydroxy-DPAT (100%); format: functional
How it was run: (§1)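 In the rat rectal-temperature model (sc dosing, 8-OH-DPAT 0.16 mg/kg sc for antagonism), the maximal percentage of induced hypothermia (agonist) and of block of 8-OH-DPAT hypothermia (antagonist) was recorded. Each value is given with the dose at which it was reached.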

Rattus norvegicus [4] = assay: Compound after subcutaneous administration was evaluated for antagonist activity against hypothermia induced by 8-hydroxy -DPAT in rat; format: functional; conditions: sc, read-out: ID50 (the source's name)
How it was run: (§2)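 Male Wistar rats (200-220 g) had rectal temperature taken, then received the test drug sc in distilled water (1.0 mL/kg). After 30 min they got 8-OH-DPAT 0.16 mg/kg sc, and temperature was remeasured 30 min later. Change from basal was scored.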

[5] = target: T1, 5-hydroxytryptamine receptor 1A (Rattus norvegicus, UniProt P19327); assay: Binding affinity at 5-hydroxytryptamine 1A receptor
T1 sequence (P19327 whole entry): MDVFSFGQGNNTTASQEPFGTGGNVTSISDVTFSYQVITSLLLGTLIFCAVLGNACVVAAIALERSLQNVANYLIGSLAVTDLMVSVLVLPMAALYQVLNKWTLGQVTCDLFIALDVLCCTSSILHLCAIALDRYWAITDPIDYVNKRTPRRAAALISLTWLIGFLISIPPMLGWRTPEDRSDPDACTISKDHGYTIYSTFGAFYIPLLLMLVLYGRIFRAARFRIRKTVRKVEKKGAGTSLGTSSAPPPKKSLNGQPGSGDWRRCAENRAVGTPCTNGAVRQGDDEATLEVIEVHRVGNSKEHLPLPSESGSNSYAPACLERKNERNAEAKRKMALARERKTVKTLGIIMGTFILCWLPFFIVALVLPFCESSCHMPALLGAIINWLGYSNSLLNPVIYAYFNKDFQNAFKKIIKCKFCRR
How it was run: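 Rat hippocampal membranes (1/100 wt/vol) in 50 mM Tris pH 7.7 with 4 mM CaCl2, 0.1% ascorbic acid and pargyline. Membranes were spun at 25000g, preincubated 30 min at 37 °C and respun, then incubated with 0.4 nM [3H]-8-OH-DPAT for 30 min at 25 °C. 5-HT defined nonspecific binding, and samples were filtered on PEI-soaked GF/B. IC50 came from regression; pKi = −log[IC50/(1+[L]/Kd)].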

Rattus norvegicus [6] = assay: Minimum effective antagonist dose administered subcutaneously; format: functional; conditions: sc, read-out: MED; how it was run: as §2
Rattus norvegicus [7] = assay: Minimum effective agonist dose administered subcutaneously; format: functional; conditions: sc, read-out: MED
How it was run: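 Male Wistar rats (200-220 g) were given the test drug alone sc in water (1.0 mL/kg), with vehicle reinjected at 30 min. Rectal temperature change from basal was measured 60 min after the first injection. MED for hypothermia was set against vehicle by ANOVA with Dunnett's test, P < 0.05.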

[8] = target: D(2) dopamine receptor (Rattus norvegicus) (UniProt P61169)
Chain of D(2) dopamine receptor (Rattus norvegicus) (P61169 whole entry): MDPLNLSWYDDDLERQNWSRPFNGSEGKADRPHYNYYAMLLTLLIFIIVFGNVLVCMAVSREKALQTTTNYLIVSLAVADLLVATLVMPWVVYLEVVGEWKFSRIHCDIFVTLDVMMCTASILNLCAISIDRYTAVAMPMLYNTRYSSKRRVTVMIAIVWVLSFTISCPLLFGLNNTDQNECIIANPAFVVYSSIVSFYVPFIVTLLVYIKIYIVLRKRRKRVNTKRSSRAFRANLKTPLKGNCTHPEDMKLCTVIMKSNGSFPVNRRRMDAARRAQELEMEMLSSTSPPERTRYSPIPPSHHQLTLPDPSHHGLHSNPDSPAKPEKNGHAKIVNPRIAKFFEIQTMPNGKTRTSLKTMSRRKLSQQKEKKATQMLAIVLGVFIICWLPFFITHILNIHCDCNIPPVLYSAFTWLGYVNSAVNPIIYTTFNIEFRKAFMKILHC

Rattus norvegicus [9] = species on record: Rattus norvegicus; assay: Maximum antagonist effect (% effect) expressed relative to 8-hydroxy-DPAT (100%); format: functional; how it was run: as §1

Chain of 5-hydroxytryptamine receptor 1B (P28564 whole entry): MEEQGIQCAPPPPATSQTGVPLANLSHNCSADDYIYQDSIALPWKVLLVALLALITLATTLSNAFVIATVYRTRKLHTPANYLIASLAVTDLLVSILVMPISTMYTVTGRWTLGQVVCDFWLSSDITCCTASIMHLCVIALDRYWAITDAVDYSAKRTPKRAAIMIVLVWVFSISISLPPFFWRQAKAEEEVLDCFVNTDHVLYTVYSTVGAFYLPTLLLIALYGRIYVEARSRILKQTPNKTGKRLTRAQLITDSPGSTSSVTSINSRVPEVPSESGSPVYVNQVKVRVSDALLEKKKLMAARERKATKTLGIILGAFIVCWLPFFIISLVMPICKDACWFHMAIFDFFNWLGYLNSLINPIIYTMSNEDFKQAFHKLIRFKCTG

SMILES | Ki [1] [nM] | Ratio [2] | Max effect (Rattus norvegicus [3]) [%] | ED50 (Rattus norvegicus [4]) [mg/kg] | Ki [5] [nM] | minimal effective dose (Rattus norvegicus [6]) [mg/kg] | minimal effective dose (Rattus norvegicus [7]) [mg/kg] | ID50 [8] [mg/kg] | Max effect (Rattus norvegicus [9]) [%]
c1ccc2c(c1)CC2CCCN1CCN(c2cccc3c2OCCO3)CC1 (stereo not given) | 646 | 62.5 | 100 | 0.18 | 0.447 | 0.16 | 10 | 1.7 | 75
c1ccc2c(c1)CC2CCCN1CCN(c2cccc3c2OCCCO3)CC1 (stereo not given) | 617 | > 15.6 | 21 | 0.27 | 0.794 | 0.16 | > 2.5 |  | 85
c1ccc2c(c1)CC2CN1CCN(c2cccc3c2OCCCO3)CC1 (stereo not given) |  | > 15.8 | 76 | 0.32 | 7.94 | 0.63 | > 10 | > 40 | 91
C1=C(CCN2CCN(c3cccc4c3OCCO4)CC2)Cc2ccccc21 | 933 | 32.2 | 76 | 0.36 | 0.537 | 0.31 | 10 |  | 81
COc1cc2c(cc1OC)C(CCN1CCN(c3cccc4c3OCCO4)CC1)C2 (stereo not given) | 794 | > 32 | 4 | 1.41 | 3.16 | 1.25 | > 40 | > 40 | 96
C1=C(CCN2CCN(c3cccc4c3OCCO4)CC2)c2ccccc2C1 | 251 | > 4 | 21 | 0.45 | 0.794 | 0.63 | > 2.5 | > 40 | 94
c1ccc2c(c1)CC2CN1CCN(c2cccc3ccoc23)CC1 (stereo not given) | 912 | > 4 | 15 | 1.12 | 7.94 | 2.5 | > 10 |  | 96
C1=C(CCN2CCN(c3cccc4c3OCCO4)CC2)c2ccccc2CC1 | 229 | > 63.5 | 14 | 0.4 | 2 | 0.63 | > 40 | > 40 | 100
Fc1cccc2c1CC2CN1CCN(c2cccc3c2OCCO3)CC1 (stereo not given) | 316 | > 15.8 | 19 | 2.51 | 1.78 | 0.63 | > 10 | > 40 | 61
c1ccc2c(c1)CCCC2CCN1CCN(c2cccc3c2OCCO3)CC1 (stereo not given) | 708 | > 15.6 | 8 | 0.4 | 2.75 | 0.16 | > 2.5 | 40 | 70
Clc1cccc2c1CC2CCCN1CCN(c2cccc3c2OCCO3)CC1 (stereo not given) | 1100 | > 15.8 | 15 | 3.09 | 3.72 | 0.63 | > 10 | 40 | 60
c1cc2c(c(N3CCNCC3)c1)OCCO2 [ELTOPRAZINE] |  | < 0.06 | 100 | > 40 |  | > 40 | 2.5 |  | 0
c1ccc2c(c1)CC(CN1CCN(c3cccc4c3OCCO4)CC1)C2 | 490 | > 15.8 | 0 | 0.55 | 2.82 | 0.63 | > 10 | > 40 | 87
C1=C(CCN2CCN(c3cccc4c3OCCO4)CC2)c2ccccc2CCC1 | 380 | > 16 | 33 | 5.02 | 3.16 | 2.5 | > 40 | 40 | 55
c1ccc2c(c1)CC(CCCN1CCN(c3cccc4c3OCCO4)CC1)C2 | 1860 | 63.5 | 40 | 0.47 | 1.26 | 0.63 | 40 | > 40 | 70
c1ccc2c(c1)CC2CCN1CCN(c2cccc3c2OCCCO3)CC1 (stereo not given) | 562 | 32 | 31 | 2.68 | 1.15 | 1.25 | 40 | 30 | 72
c1ccc2c(c1)CCC2CCCN1CCN(c2cccc3c2OCCO3)CC1 (stereo not given) | 204 | 62.5 | 100 | 0.29 | 0.617 | 0.16 | 10 | > 40 | 81
c1ccc2c(c1)CC(CCN1CCN(c3cccc4c3OCCO4)CC1)C2 | 692 | 62.5 | 50 | 0.27 |  | 0.16 | 10 | 5.9 | 100
COc1cc2nc(N3CCN(C(=O)c4ccco4)CC3)nc(N)c2cc1OC |  |  |  |  |  |  |  | > 10 | 
